Test results: ChEMBL document CHEMBL1759916, “Bicyclo[2.2.2]octyltriazole inhibitors of 11β-hydoxysteroid dehydrogenase type 1. Pharmacological agents for the treatment of metabolic syndrome” (Bioorg Med Chem Lett, 2011)
Values belong to the compound of their own block, whether it stands above or below them. Active and inactive are the calls of the source. The rule behind the calls is not given here.

Columns and labels:
Mus musculus [1] = assay: Inhibition of 11beta-HSD1 in ICR mouse assessed as inhibition of conversion of [3H]-cortisone to [3H]-cortisol at 10 mg/kg, po administered 16 hrs before [3H]-cortisone challenge; type: functional
Method in brief: (§1)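 Mouse pharmacodynamic model. Compound given 10 mg/kg PO, then 3H-cortisone by tail vein injection 1, 4 or 16 h after dosing. […] Plasma compound levels were measured after the PD studies.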

Mus musculus [2] = assay: Inhibition of 11beta-HSD1 in ICR mouse assessed as inhibition of conversion of [3H]-cortisone to [3H]-cortisol at 10 mg/kg, po administered 4 hrs before [3H]-cortisone challenge; type: functional; method in brief: as §1
[3] = molecular target: 11-beta-hydroxysteroid dehydrogenase 1 (Mus musculus, UniProt P50172); assay: Inhibition of mouse 11beta-HSD1 expressed in CHO-K1 cells assessed as conversion of [3H]-cortisone to [3H]-cortisol by scintillation proximity assay; type: cell-based
[4] = molecular target: 11-beta-hydroxysteroid dehydrogenase 1 (Homo sapiens, UniProt P28845); assay: Inhibition of human 11beta-HSD1 expressed in CHO-K1 cells assessed as conversion of [3H]-cortisone to [3H]-cortisol by scintillation proximity assay; type: cell-based
Method in brief: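 Scintillation proximity assay (SPA). IC50 values are the average of two determinations.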

[5] = molecular target: T1, Nuclear receptor subfamily 1 group I member 2 (Homo sapiens, UniProt O75469); assay: Activation of PXR
T1 sequence (O75469 whole entry): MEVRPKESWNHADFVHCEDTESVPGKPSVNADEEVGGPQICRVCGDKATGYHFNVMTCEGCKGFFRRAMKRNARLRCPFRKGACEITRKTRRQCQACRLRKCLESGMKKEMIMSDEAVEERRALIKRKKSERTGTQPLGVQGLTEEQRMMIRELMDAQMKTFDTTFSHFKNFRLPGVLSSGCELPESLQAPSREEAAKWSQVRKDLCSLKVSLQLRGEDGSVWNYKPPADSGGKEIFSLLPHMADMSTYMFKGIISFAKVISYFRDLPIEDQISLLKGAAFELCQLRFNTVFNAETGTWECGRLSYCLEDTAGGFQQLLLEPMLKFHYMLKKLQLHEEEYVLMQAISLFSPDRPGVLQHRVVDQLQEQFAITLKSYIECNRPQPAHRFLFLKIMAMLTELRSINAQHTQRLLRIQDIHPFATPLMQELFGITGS
Method in brief: (§2)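 Cyp induction potential assessed in human liver microsomes; read out as human PXR activation, with test compound at 10 μM.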

Mus musculus [6] = assay: Inhibition of 11beta-HSD1 in ICR mouse assessed as inhibition of conversion of [3H]-cortisone to [3H]-cortisol at 10 mg/kg, po administered 1 hr before [3H]-cortisone challenge; type: functional; method in brief: as §1
[7] = Bioavailability in C57 mouse at 2 mg/kg, iv and 10 mg/kg, po; type: ADME, organism-based; details: in vivo
Method in brief: (§3)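 Mouse PK from 2 mg/kg IV and 10 mg/kg oral dosing. The PO AUC is reported normalized to dose.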

[8] = Clearance in C57 mouse at 2 mg/kg, iv; type: ADME, organism-based; design: dose 2 mg/kg, route intravenous; details: in vivo; method in brief: as §3
[9] = Volume of distribution in C57 mouse at 2 mg/kg, iv and 10 mg/kg, po; type: ADME, organism-based; details: in vivo
[10] = Half life in C57 mouse at 2 mg/kg, iv and 10 mg/kg, po; type: ADME, organism-based; details: in vivo
[11] = Tmax in C57 mouse at 2 mg/kg, iv and 10 mg/kg, po; type: ADME, organism-based; details: in vivo
[12] = Clearance in Sprague-Dawley rat at 1 mg/kg, iv and 4 mg/kg, po; type: ADME, organism-based; details: in vivo
[13] = Volume of distribution in Sprague-Dawley rat at 1 mg/kg, iv and 4 mg/kg, po; type: ADME, organism-based; details: in vivo
[14] = Half life in Sprague-Dawley rat at 1 mg/kg, iv and 4 mg/kg, po; type: ADME, organism-based; details: in vivo
[15] = Tmax in Sprague-Dawley rat at 1 mg/kg, iv and 4 mg/kg, po; type: ADME, organism-based; details: in vivo
[16] = Bioavailability in Sprague-Dawley rat 1 mg/kg, iv and 4 mg/kg, po; type: ADME, organism-based; details: in vivo
[17] = Clearance in Beagle dog at 0.5 mg/kg, iv and 2 mg/kg, po; type: ADME, organism-based, Canis lupus familiaris; details: in vivo
[18] = Volume of distribution in Beagle dog at 0.5 mg/kg, iv and 2 mg/kg, po; type: ADME, organism-based, Canis lupus familiaris; details: in vivo
[19] = Half life in Beagle dog at 0.5 mg/kg, iv and 2 mg/kg, po; type: ADME, organism-based, Canis lupus familiaris; details: in vivo
[20] = Tmax in Beagle dog at 0.5 mg/kg, iv and 2 mg/kg, po; type: ADME, organism-based, Canis lupus familiaris; details: in vivo
[21] = Bioavailability in Beagle dog at 0.5 mg/kg, iv and 2 mg/kg, po; type: ADME, organism-based, Canis lupus familiaris; details: in vivo
[22] = Clearance in rhesus monkey at 0.5 mg/kg, iv and 2 mg/kg, po; type: ADME, organism-based, Macaca mulatta; details: in vivo
[23] = Volume of distribution in rhesus monkey at 0.5 mg/kg, iv and 2 mg/kg, po; type: ADME, organism-based, Macaca mulatta; details: in vivo
[24] = Half life in rhesus monkey at 0.5 mg/kg, iv and 2 mg/kg, po; type: ADME, organism-based, Macaca mulatta; details: in vivo
[25] = Tmax in rhesus monkey at 0.5 mg/kg, iv and 2 mg/kg, po; type: ADME, organism-based, Macaca mulatta; details: in vivo
[26] = Bioavailability in rhesus monkey at 0.5 mg/kg, iv and 2 mg/kg, po; type: ADME, organism-based, Macaca mulatta; details: in vivo
[27] = Solubility of the compound in water; type: physicochemical
[28] = Distribution coefficient, log D of the compound by HPLC analysis; type: physicochemical; details: octanol/water
[29] = molecular target: T1, Nuclear receptor subfamily 1 group I member 2; assay: Activation of human PXR at 10 uM; method in brief: as §2
Mus musculus [30] = species: Mus musculus; assay: Antiobesity activity in diet-induced obesity mouse model; type: functional, organism-based
Mus musculus [31] = species: Mus musculus; assay: Antiatherosclerotic activity in Apo-E knockout mouse model; type: functional, organism-based
Mus musculus [32] = species: Mus musculus; assay: Antidiabetic activity in B6-Ay mouse by oral glucose tolerance test; type: functional, organism-based
[33] = Induction of cytochrome P450 activity in human liver microsomes; type: ADME; method in brief: as §2

11-beta-hydroxysteroid dehydrogenase 1 (Homo sapiens, UniProt P28845), sequence (P28845 whole entry): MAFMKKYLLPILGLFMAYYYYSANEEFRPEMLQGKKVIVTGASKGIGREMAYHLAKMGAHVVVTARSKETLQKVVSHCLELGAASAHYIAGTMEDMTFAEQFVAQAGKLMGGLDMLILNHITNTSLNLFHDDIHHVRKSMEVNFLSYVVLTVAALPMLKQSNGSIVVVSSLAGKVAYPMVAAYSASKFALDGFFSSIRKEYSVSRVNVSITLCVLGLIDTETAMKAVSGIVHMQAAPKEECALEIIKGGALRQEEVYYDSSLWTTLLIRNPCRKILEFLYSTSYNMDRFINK
11-beta-hydroxysteroid dehydrogenase 1 (Mus musculus, UniProt P50172), sequence (P50172 whole entry): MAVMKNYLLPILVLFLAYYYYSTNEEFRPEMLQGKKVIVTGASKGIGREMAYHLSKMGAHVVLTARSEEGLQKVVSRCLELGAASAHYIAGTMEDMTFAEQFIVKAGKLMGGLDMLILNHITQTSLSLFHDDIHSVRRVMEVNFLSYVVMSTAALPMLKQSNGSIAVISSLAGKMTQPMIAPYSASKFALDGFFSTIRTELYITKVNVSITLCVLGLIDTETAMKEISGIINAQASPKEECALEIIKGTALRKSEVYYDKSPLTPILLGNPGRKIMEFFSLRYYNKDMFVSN

IC50 [3]: 1.5 nM | IC50 [4]: 1.1 nM | Activity [5]: Active
SMILES: Cn1c(-c2ccccc2C(F)(F)F)nnc1C12CCC(COc3ccc(Cl)cc3)(CC1)CC2
inhibition in vivo at 10 mg/kg (Mus musculus [1]): 77% | inhibition in vivo at 10 mg/kg (Mus musculus [2]): 98%

IC50 [4]: 4 nM | bioavailability [7]: 6%
SMILES: CCCCCC12CCC(c3nnc4n3CCCCCC4)(CC1)CC2
inhibition in vivo at 10 mg/kg (Mus musculus [6]): 71% | inhibition in vivo at 10 mg/kg (Mus musculus [2]): 51%

clearance [8]: 2.1 mL/min/kg | bioavailability [7]: 24% | Vd [9]: 0.72 L/kg | half-life [10]: 4.8 h | Tmax [11]: 5 h | clearance [12]: 2.9 mL/min/kg | Vd [13]: 1.1 L/kg | half-life [14]: 4.9 h | Tmax [15]: 2 h | bioavailability [16]: 87% | clearance [17]: 1.9 mL/min/kg | Vd [18]: 1.7 L/kg | half-life [19]: 12.2 h | Tmax [20]: 2 h | bioavailability [21]: 59% | clearance [22]: 4 mL/min/kg | Vd [23]: 1.6 L/kg | half-life [24]: 6.5 h | Tmax [25]: 2 h | bioavailability [26]: 89% | solubility [27]: > 1000 µg/mL | logD [28]: 2.2 | Activity [29]: < 10% | Activity [33]: Not Active
SMILES: CCS(=O)(=O)CCC12CCC(c3nnc(-c4ccccc4C(F)(F)F)n3C)(CC1)CC2
inhibition in vivo at 10 mg/kg (Mus musculus [1]): 76% | inhibition in vivo at 10 mg/kg (Mus musculus [2]): 89% | Activity (Mus musculus [30]): Active | Activity (Mus musculus [31]): Active | Activity (Mus musculus [32]): Active
